Reference: ChEMBL document CHEMBL1145084, “Polymer-assisted solution-phase library synthesis and crystal structure of alpha-ketothiazoles as tissue factor VIIa inhibitors” (J Med Chem, 2003)

What was measured:
Prothrombin = Prothrombin (Homo sapiens, UniProt P00734); experiment: Inhibitory activity against thrombin (IIa).
Outline: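 Human thrombin (0.28 nM) with H-D-Phe-Pip-Arg-p-nitroaniline (0.06 mM) in 50 mM Tris-HCl pH 8.0, 100 mM NaCl, 0.1% BSA. Immediate background read at 405 nm, then 60 min at room temperature before measuring p-nitroaniline release rate at 405 nm. Seven concentrations in duplicate; % inhibition versus control; IC50 by four-parameter logistic regression.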

Coagulation factor X = Coagulation factor X (Homo sapiens, UniProt P00742); experiment: Inhibitory activity against coagulation factor X.
Coagulation factor X, sequence (P00742 41-179 limits assumed): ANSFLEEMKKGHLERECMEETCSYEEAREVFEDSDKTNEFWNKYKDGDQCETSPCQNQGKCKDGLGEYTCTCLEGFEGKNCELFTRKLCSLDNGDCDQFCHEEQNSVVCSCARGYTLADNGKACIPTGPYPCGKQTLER
Coagulation factor X, sequence (P00742 235-488 limits assumed): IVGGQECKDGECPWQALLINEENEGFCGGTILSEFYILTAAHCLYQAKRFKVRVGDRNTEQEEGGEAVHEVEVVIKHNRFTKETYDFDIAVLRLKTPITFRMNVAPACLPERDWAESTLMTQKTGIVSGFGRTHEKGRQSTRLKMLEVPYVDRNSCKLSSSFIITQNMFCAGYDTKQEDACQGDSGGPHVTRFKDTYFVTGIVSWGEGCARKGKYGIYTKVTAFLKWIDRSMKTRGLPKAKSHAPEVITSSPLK
Outline: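 Human Factor Xa (0.3 nM) with chromogenic substrate S-2765 (0.15 mM) in 50 mM Tris-HCl pH 8.0, 100 mM NaCl, 0.1% BSA. A405 background read taken at once, then 60 min at room temperature, then p-nitroaniline release rate at 405 nm. Duplicates at seven concentrations; % inhibition versus control; IC50 from four-parameter logistic fit, averaged over the duplicates.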

Coagulation factor VII = target: T1, Coagulation factor VII (Homo sapiens, UniProt P08709); experiment: Inhibitory activity against tissue coagulation factor VII.
T1 sequence (P08709 whole entry): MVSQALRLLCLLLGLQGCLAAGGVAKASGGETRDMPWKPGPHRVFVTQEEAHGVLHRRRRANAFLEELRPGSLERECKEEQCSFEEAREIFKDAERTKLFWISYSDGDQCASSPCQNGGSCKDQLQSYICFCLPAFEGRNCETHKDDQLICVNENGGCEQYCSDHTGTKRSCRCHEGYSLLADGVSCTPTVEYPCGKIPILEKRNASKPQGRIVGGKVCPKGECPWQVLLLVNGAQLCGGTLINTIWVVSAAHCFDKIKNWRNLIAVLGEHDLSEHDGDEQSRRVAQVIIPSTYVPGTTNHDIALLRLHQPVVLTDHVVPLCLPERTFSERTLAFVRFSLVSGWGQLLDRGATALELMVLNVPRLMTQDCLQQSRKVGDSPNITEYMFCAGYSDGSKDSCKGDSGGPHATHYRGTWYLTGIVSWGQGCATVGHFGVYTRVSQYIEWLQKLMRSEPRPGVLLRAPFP
Outline: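 Complex of recombinant soluble tissue factor (100 nM) and recombinant human Factor VIIa (2 nM). Substrate N-methylsulfonyl-D-Phe-Gly-Arg-p-nitroaniline at 0.4 mM in 5 mM CaCl2, 50 mM Tris-HCl pH 8.0, 100 mM NaCl, 0.1% BSA. Background A405 read first; after 60 min at room temperature, hydrolysis rate read at 405 nm. Duplicates at seven concentrations; IC50 is the duplicate average.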

[1] = target: Thrombin and coagulation factor VII (Homo sapiens) (UniProt P00734+P08709); experiment: Selectivity for coagulation factor VIIa over thrombin IIa.; format: protein assay

N=C(N)NCCC[C@H](NC(=O)[C@H](Cc1cccc(-c2ccccc2)c1)NC(=O)[C@@H](Cc1ccccc1)NS(=O)(=O)Cc1ccccc1)C(=O)c1nccs1
IC50 (Prothrombin): 1680 nM | IC50 (Coagulation factor X): 1070 nM | IC50 (Coagulation factor VII): 1830 nM | Selectivity [1]: 1

N=C(N)NCCC[C@H](NC(=O)[C@H](Cc1cccnc1)NC(=O)[C@@H](Cc1ccccc1)NS(=O)(=O)Cc1ccccc1)C(=O)c1nccs1
Selectivity [1]: 500

N=C(N)NCCC[C@H](NC(=O)[C@H](COCc1ccccc1)NC(=O)[C@@H](Cc1ccccc1)NS(=O)(=O)Cc1ccccc1)C(=O)c1nccs1
IC50 (Prothrombin): 9890 nM | IC50 (Coagulation factor X): 310 nM | IC50 (Coagulation factor VII): 1530 nM | Selectivity [1]: 6

N=C(N)NCCC[C@H](NC(=O)[C@H](Cc1ccccc1F)NC(=O)[C@@H](Cc1ccccc1)NS(=O)(=O)Cc1ccccc1)C(=O)c1nccs1
Selectivity [1]: > 333

CC(C)(C)C[C@H](NC(=O)[C@@H](Cc1ccccc1)NS(=O)(=O)Cc1ccccc1)C(=O)N[C@@H](CCCNC(=N)N)C(=O)c1nccs1
IC50 (Prothrombin): 440 nM | IC50 (Coagulation factor X): 1030 nM | IC50 (Coagulation factor VII): 700 nM

Cc1ccc(C[C@H](NC(=O)[C@@H](Cc2ccccc2)NS(=O)(=O)Cc2ccccc2)C(=O)N[C@@H](CCCN=C(N)N)C(=O)c2nccs2)cc1
IC50 (Prothrombin): 7480 nM | IC50 (Coagulation factor X): 570 nM | IC50 (Coagulation factor VII): 1290 nM | Selectivity [1]: 6

N=C(N)NCCC[C@H](NC(=O)[C@H](Cc1cn(Cc2ccccc2)cn1)NC(=O)[C@@H](Cc1ccccc1)NS(=O)(=O)Cc1ccccc1)C(=O)c1nccs1
IC50 (Prothrombin): 9920 nM | IC50 (Coagulation factor X): 2400 nM | IC50 (Coagulation factor VII): 9970 nM | Selectivity [1]: 1

N=C(N)NCCC[C@H](NC(=O)[C@H](Cc1cccc(Cl)c1)NC(=O)[C@@H](Cc1ccccc1)NS(=O)(=O)Cc1ccccc1)C(=O)c1nccs1
Selectivity [1]: 63

N=C(N)NCCC[C@H](NC(=O)[C@H](Cc1cc(F)c(F)c(F)c1)NC(=O)[C@@H](Cc1ccccc1)NS(=O)(=O)Cc1ccccc1)C(=O)c1nccs1
IC50 (Coagulation factor X): 250 nM | IC50 (Coagulation factor VII): 200 nM

N=C(N)NCCC[C@H](NC(=O)[C@H](CC(N)=O)NC(=O)[C@@H](Cc1ccccc1)NS(=O)(=O)Cc1ccccc1)C(=O)c1nccs1
Selectivity [1]: 58

N=C(N)NCCC[C@H](NC(=O)[C@H](CC(=O)OC1CCCCC1)NC(=O)[C@@H](Cc1ccccc1)NS(=O)(=O)Cc1ccccc1)C(=O)c1nccs1
IC50 (Prothrombin): 4990 nM | IC50 (Coagulation factor X): 1250 nM | IC50 (Coagulation factor VII): 3180 nM | Selectivity [1]: 2

N=C(N)NCCC[C@H](NC(=O)[C@H](Cc1ccc(Cl)cc1)NC(=O)[C@@H](Cc1ccccc1)NS(=O)(=O)Cc1ccccc1)C(=O)c1nccs1
IC50 (Prothrombin): 3420 nM | IC50 (Coagulation factor X): 610 nM | IC50 (Coagulation factor VII): 680 nM | Selectivity [1]: 5

N=C(N)NCCC[C@H](NC(=O)[C@H](CC1CC1)NC(=O)[C@@H](Cc1ccccc1)NS(=O)(=O)Cc1ccccc1)C(=O)c1nccs1
IC50 (Prothrombin): 9200 nM | IC50 (Coagulation factor X): 2120 nM | IC50 (Coagulation factor VII): 820 nM | Selectivity [1]: 11

N=C(N)NCCC[C@H](NC(=O)[C@H](Cc1ccc(F)c(F)c1)NC(=O)[C@@H](Cc1ccccc1)NS(=O)(=O)Cc1ccccc1)C(=O)c1nccs1
Selectivity [1]: 70

N=C(N)NCCC[C@H](NC(=O)[C@H](Cc1csc2ccccc12)NC(=O)[C@@H](Cc1ccccc1)NS(=O)(=O)Cc1ccccc1)C(=O)c1nccs1
IC50 (Prothrombin): 15400 nM | IC50 (Coagulation factor X): 150 nM | IC50 (Coagulation factor VII): 500 nM | Selectivity [1]: 3

N=C(N)NCCC[C@H](NC(=O)[C@H](Cc1ccc(Br)cc1)NC(=O)[C@@H](Cc1ccccc1)NS(=O)(=O)Cc1ccccc1)C(=O)c1nccs1
IC50 (Prothrombin): 3190 nM | IC50 (Coagulation factor X): 380 nM | IC50 (Coagulation factor VII): 760 nM | Selectivity [1]: 4

CC(=O)Nc1ccc(C[C@H](NC(=O)[C@@H](Cc2ccccc2)NS(=O)(=O)Cc2ccccc2)C(=O)N[C@@H](CCCNC(=N)N)C(=O)c2nccs2)cc1
IC50 (Prothrombin): 4590 nM | IC50 (Coagulation factor X): 300 nM | IC50 (Coagulation factor VII): 570 nM

CC(=O)Nc1ccc(C[C@H](NC(=O)[C@@H](Cc2ccccc2)NS(=O)(=O)Cc2ccccc2)C(=O)N[C@@H](CCCN=C(N)N)C(=O)c2nccs2)cc1
Selectivity [1]: 8

N=C(N)NCCC[C@H](NC(=O)[C@H](Cc1ccc(F)cc1)NC(=O)[C@@H](Cc1ccccc1)NS(=O)(=O)Cc1ccccc1)C(=O)c1nccs1
IC50 (Prothrombin): 3150 nM | IC50 (Coagulation factor X): 185 nM | IC50 (Coagulation factor VII): 170 nM | Selectivity [1]: 19

CC[C@@H](C)[C@H](NC(=O)[C@@H](Cc1ccccc1)NS(=O)(=O)Cc1ccccc1)C(=O)N[C@@H](CCCN=C(N)N)C(=O)c1nccs1
Selectivity [1]: 64

N=C(N)NCCC[C@H](NC(=O)[C@H](CO)NC(=O)[C@@H](Cc1ccccc1)NS(=O)(=O)Cc1ccccc1)C(=O)c1nccs1
IC50 (Prothrombin): 40 nM | IC50 (Coagulation factor X): 240 nM | IC50 (Coagulation factor VII): 110 nM | Selectivity [1]: 0.4

CC(C)(C)C[C@H](NC(=O)[C@@H](Cc1ccccc1)NS(=O)(=O)Cc1ccccc1)C(=O)N[C@@H](CCCN=C(N)N)C(=O)c1nccs1
Selectivity [1]: 0.6

Cc1cccc(C[C@H](NC(=O)[C@@H](Cc2ccccc2)NS(=O)(=O)Cc2ccccc2)C(=O)N[C@@H](CCCN=C(N)N)C(=O)c2nccs2)c1
Selectivity [1]: 71

CN(C)CCCC[C@H](NC(=O)[C@@H](Cc1ccccc1)NS(=O)(=O)Cc1ccccc1)C(=O)N[C@@H](CCCN=C(N)N)C(=O)c1nccs1
Selectivity [1]: 5

N=C(N)NCCC[C@H](NC(=O)[C@H](Cc1cc(F)cc(F)c1)NC(=O)[C@@H](Cc1ccccc1)NS(=O)(=O)Cc1ccccc1)C(=O)c1nccs1
IC50 (Prothrombin): 6820 nM | IC50 (Coagulation factor X): 180 nM | IC50 (Coagulation factor VII): 190 nM | Selectivity [1]: 36

N=C(N)NCCC[C@H](NC(=O)[C@H](Cc1ccccc1)NC(=O)[C@@H](Cc1ccccc1)NS(=O)(=O)Cc1ccccc1)C(=O)c1nccs1
Selectivity [1]: 95

CS(=O)(=O)CC[C@H](NC(=O)[C@@H](Cc1ccccc1)NS(=O)(=O)Cc1ccccc1)C(=O)N[C@@H](CCCN=C(N)N)C(=O)c1nccs1
IC50 (Prothrombin): 12900 nM | IC50 (Coagulation factor X): 2000 nM | IC50 (Coagulation factor VII): 13700 nM | Selectivity [1]: 1

Cc1ccccc1C[C@H](NC(=O)[C@@H](Cc1ccccc1)NS(=O)(=O)Cc1ccccc1)C(=O)N[C@@H](CCCN=C(N)N)C(=O)c1nccs1
Selectivity [1]: 90

N=C(N)NCCC[C@H](NC(=O)[C@H](Cc1cccc(F)c1)NC(=O)[C@@H](Cc1ccccc1)NS(=O)(=O)Cc1ccccc1)C(=O)c1nccs1
Selectivity [1]: 75

NC(N)=NCCC[C@H](NC(=O)[C@H](Cc1ccc([N+](=O)[O-])cc1)NC(=O)[C@@H](Cc1ccccc1)NS(=O)(=O)Cc1ccccc1)C(=O)c1nccs1
IC50 (Prothrombin): > 30000 nM | IC50 (Coagulation factor X): 2180 nM | IC50 (Coagulation factor VII): 5880 nM

CN(C)CCCC[C@H](NC(=O)[C@@H](Cc1ccccc1)NS(=O)(=O)Cc1ccccc1)C(=O)N[C@@H](CCCNC(=N)N)C(=O)c1nccs1
IC50 (Prothrombin): 15400 nM | IC50 (Coagulation factor X): 1700 nM | IC50 (Coagulation factor VII): 2820 nM

N=C(N)NCCC[C@H](NC(=O)[C@H](Cc1cccc(C(F)(F)F)c1)NC(=O)[C@@H](Cc1ccccc1)NS(=O)(=O)Cc1ccccc1)C(=O)c1nccs1
Selectivity [1]: 106

N#Cc1ccc(C[C@H](NC(=O)[C@@H](Cc2ccccc2)NS(=O)(=O)Cc2ccccc2)C(=O)N[C@@H](CCCNC(=N)N)C(=O)c2nccs2)cc1
Selectivity [1]: 147

N#CC[C@H](NC(=O)[C@@H](Cc1ccccc1)NS(=O)(=O)Cc1ccccc1)C(=O)N[C@@H](CCCNC(=N)N)C(=O)c1nccs1
Selectivity [1]: 69

N=C(N)NCCC[C@H](NC(=O)[C@H](Cc1ccc([N+](=O)[O-])cc1)NC(=O)[C@@H](Cc1ccccc1)NS(=O)(=O)Cc1ccccc1)C(=O)c1nccs1
Selectivity [1]: > 5
